Results collected from several papers.
Lines come from different studies, so protocols differ.
Read-out: cell growth or viability

| Compound | cell line | test | conditions | endpoint | value |
| --- | --- | --- | --- | --- | --- |
| CN(C)CCNC(=O)c1ccc(-c2nc3ccc4[nH]ncc4c3c3c2COCC3)cc1 | K562 | resazurin | 72 h | GI50 | 3.5 µM |
| COC(=O)CNC(=O)C(=O)OC | OCI-Ly1 | ATP luminescence | 0.1 µM, 5 days | viability | 198% |
| CN(C)CCNC(=O)c1ccc(-c2nc3ccc4[nH]ncc4c3c3c2CCCC3)cc1 | K562 | resazurin | 72 h | GI50 | 1.3 µM |
| CCCCCCCCCCCCCCCCCCOc1cccc(CC(=O)OCC[N+](CC)(CC)CC)c1 | HOP-62 | SRB | 10 µM | inhibition | 30.9% |
| CN(C)CCNC(=O)c1ccc(-c2nc3ccc4[nH]ncc4c3c3c2CCCCC3)c(F)c1 | K562 | resazurin | 72 h | GI50 | 1.4 µM |
| O=C(Nc1ccc(Cl)cc1)C1CCCN(C(=O)c2cc(C(F)(F)F)cc(C(F)(F)F)c2)C1 (racemic) | OCI-Ly1 | ATP luminescence | 0.1 µM, 5 days | viability | 191% |
| CCCCCCCCCCCCCCCCCCOc1ccccc1CC(=O)OCC[N+](CC)(CC)CC | HOP-92 | SRB | 10 µM | inhibition | 93.2% |
| O=C(CCCCCCC(=O)Nc1ccccc1)NO | OCI-Ly1 | ATP luminescence | 0.1 µM, 5 days | viability | 162% |
| CCCCCCCCCCCCCCCCCCOc1cccc(CC(=O)OCCC[N+](C)(C)C)c1 | HOP-62 | SRB | 10 µM | inhibition | 15.9% |
| NC(=O)c1ccc(-c2nc3ccc4[nH]ncc4c3c3c2CCCC3)cc1 | K562 | resazurin | 72 h | GI50 | 7.6 µM |
| O=C(NO)c1ccc(CC(=O)N(CCO)c2ccccc2)cc1 | OCI-Ly1 | ATP luminescence | 0.1 µM, 5 days | viability | 94.6% |
| CCCCCCCCCCCCCCCCCCOc1cccc(CC(=O)OCC[N+]2(C)CCCC2)c1 | HOP-62 | SRB | 10 µM | inhibition | 9.94% |
| O=C(Nc1ccc(C2CCCCC2)cc1)[C@H]1O[C@H](O[C@@H]2[C@@H](OCc3ccc4ccccc4c3)[C@H](O[C@H]3O[C@H](CNS(=O)(=O)O)[C@@H](OCc4ccc5ccccc5c4)C[C@H]3NS(=O)(=O)O)[C@@H](NS(=O)(=O)O)C[C@H]2NS(=O)(=O)O)[C@H](OCc2ccc3ccccc3c2)[C@@H](NS(=O)(=O)O)[C@@H]1OCc1ccc2ccccc2c1 | 4T1 | CCK-8 | 120 µM, 48 h | viability | 5 to 10% |
| O=C(CCCCCCSc1ccc2ccccc2c1)NO | OCI-Ly1 | ATP luminescence | 0.1 µM, 5 days | viability | 194% |
| NCCNC(=O)c1ccc(-c2nc3ccc4[nH]ncc4c3c3c2CCCC3)cc1 | K562 | resazurin | 72 h | GI50 | 6.1 µM |
